{"source": "ChEMBL document CHEMBL4028906", "about": "“Allosteric Inhibitors of SHP2 with Therapeutic Potential for Cancer Treatment” (J Med Chem, 2017)", "key": {"Homo sapiens [1]": {"organism": "Homo sapiens", "assay": "Allosteric inhibition of SHP2 E76A mutant (unknown origin) assessed as reduction in SHP2-mediated YAP Y357 peptide dephosphorylation. preincubated for 15 mins before YAP pY357 peptide addition and measured after 15 mins post substrate addition", "how_it_was_run": "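Purified SHP2 E76A (1.5 nM) preincubated 15 min with 20 μM inhibitor in 20 mM Tris-HCl pH 7.4, 100 mM NaCl, 1 mM EDTA, 2 mM DTT. 100 μM YAP pY357 peptide added for 15 min. Enzyme removed on 30 kD filters; products dot-blotted and probed with p-YAP(Y357) antibody (1:1000) with ECL detection.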"}, "[2]": {"assay": "Half life in nu/nu mouse at 10 mg/kg, po measured up to 24 hrs postdose by LC/MS/MS analysis", "format": "ADME, organism-based", "conditions": "in vivo", "how_it_was_run": "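Female nu/nu nude mice dosed IV via tail vein at 5 mg/kg or orally at 10 mg/kg. Blood sampled at 0.083, 0.25, 0.5, 1, 2, 4, 8 and 24 h post-dose (orbital sinus, terminal cardiac puncture; EDTA-2K). Plasma separated at 4 °C, precipitated with acetonitrile containing internal standard, quantified by LC/MS/MS.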"}, "[3]": {"biological_target": "T1, Tyrosine-protein phosphatase non-receptor type 11 (Homo sapiens) (UniProt Q06124)", "T1 sequence (whole entry)": "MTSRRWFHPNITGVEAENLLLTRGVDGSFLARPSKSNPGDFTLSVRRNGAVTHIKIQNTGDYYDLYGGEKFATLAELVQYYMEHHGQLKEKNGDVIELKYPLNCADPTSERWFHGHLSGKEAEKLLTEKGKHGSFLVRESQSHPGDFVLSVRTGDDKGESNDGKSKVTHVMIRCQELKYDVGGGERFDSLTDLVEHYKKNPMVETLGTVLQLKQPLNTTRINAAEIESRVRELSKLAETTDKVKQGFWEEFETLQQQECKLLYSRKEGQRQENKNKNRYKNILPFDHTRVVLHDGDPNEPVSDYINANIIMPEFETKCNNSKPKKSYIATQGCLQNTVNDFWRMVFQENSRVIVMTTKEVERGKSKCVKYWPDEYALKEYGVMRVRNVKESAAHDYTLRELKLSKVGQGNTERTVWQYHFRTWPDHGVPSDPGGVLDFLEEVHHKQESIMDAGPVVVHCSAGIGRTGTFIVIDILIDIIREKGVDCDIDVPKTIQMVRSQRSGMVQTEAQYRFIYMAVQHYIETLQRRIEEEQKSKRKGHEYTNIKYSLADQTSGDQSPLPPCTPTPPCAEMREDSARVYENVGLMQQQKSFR", "assay": "Allosteric inhibition of SHP2 in human NCI-H661 cells assessed as downregulation of ERK1/2 activation at 10 uM after 60 mins by Western blot analysis", "format": "cell-based", "how_it_was_run": "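NCI-H661 cells given 10 µM inhibitor over a time course. Lysates immunoblotted for p-ERK1/2, ERK1/2, p-AKT and AKT. Repeated at least three times.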"}, "[4]": {"biological_target": "T1, Tyrosine-protein phosphatase non-receptor type 11 (Homo sapiens)", "assay": "Allosteric inhibition of SHP2 in human SF268 cells assessed as downregulation of YAP-mediated CYR61 gene expression ay 10 to 20 uM after 2 hrs by qRT-PCR analysis", "format": "cell-based", "how_it_was_run": "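SF268 cells exposed to DMSO, 10 μM or 20 μM inhibitor for 2 h. RNA extracted, reverse-transcribed, and CTGF, CYR61, ANKRD1 and YAP mRNA quantified by qPCR; mean±s.d., n=3.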"}, "MV4-11": {"system": "MV4-11", "assay": "Antiproliferative activity against human MV4-11 cells at 3 to 6 uM after 2 days by CellTiter-Glo assay", "format": "functional, cell-based", "how_it_was_run": "(§1)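 3000 cells/well in 96-well plates, grown overnight, then inhibitor at indicated concentrations for 2 days (48 h). Viability by CellTiter-Glo; mean±s.d., n=3.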"}, "[5]": {"biological_target": "Tyrosine-protein phosphatase non-receptor type 2 (Homo sapiens, UniProt P17706)", "sequence (P17706 whole entry)": "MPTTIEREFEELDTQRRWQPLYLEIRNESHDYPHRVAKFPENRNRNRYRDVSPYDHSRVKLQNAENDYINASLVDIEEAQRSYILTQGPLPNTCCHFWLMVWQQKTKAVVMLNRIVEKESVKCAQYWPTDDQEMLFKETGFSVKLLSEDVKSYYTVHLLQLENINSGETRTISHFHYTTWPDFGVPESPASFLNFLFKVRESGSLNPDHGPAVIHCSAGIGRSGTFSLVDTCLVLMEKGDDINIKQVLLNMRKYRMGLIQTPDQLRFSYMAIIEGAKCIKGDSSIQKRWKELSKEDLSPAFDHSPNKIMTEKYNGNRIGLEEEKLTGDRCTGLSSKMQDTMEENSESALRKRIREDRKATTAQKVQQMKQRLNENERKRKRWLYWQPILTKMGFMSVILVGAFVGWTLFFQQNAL", "assay": "Inhibition of TC-PTP (unknown origin) expressed in Escherichia coli BL21(DE3) using DIFMUP as substrate preincubated for 20 mins followed by substrate addition measured after 20 mins by phosphatase assay", "how_it_was_run": "(§2)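 Phosphatases purified from E. coli and run as for SHP2 E76A: 20 min room-temperature preincubation with compound in 0.1 M sodium acetate pH 5.0, then DIFMUP at each enzyme's Km, 20 min, fluorescence 358/455 nm. Eight 3-fold dilutions in duplicate; IC50 from at least three independent experiments.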"}, "[6]": {"assay": "Allosteric inhibition of SHP2 E76A mutant (unknown origin) expressed in Escherichia coli BL21(DE3) using DIFMUP as substrate preincubated for 20 mins followed by substrate addition measured after 20 mins by phosphatase assay", "design": "species or system Homo sapiens", "how_it_was_run": "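His-tagged SHP2 constructs expressed in E. coli BL21(DE3) (0.5 mM IPTG, 5 h, 30 °C) and Ni-column purified. 1.5 nM enzyme preincubated 20 min at room temperature with compound in 0.1 M sodium acetate pH 5.0. DIFMUP then added, 20 min further, fluorescence at 358/455 nm. Eight 3-fold dilutions, duplicate wells, IC50 from at least three independent experiments.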"}, "Mus musculus": {"system": "Mus musculus", "assay": "Toxicity in BALB/c mouse xenografted with human MV4-11 cells assessed as effect on body weight at 10 to 30 mg/kg administered qd via oral gavage measured twice weekly", "format": "organism-based", "conditions": "in vivo", "how_it_was_run": "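Female BALB/c nude mice implanted subcutaneously with 5×10^6 MV4;11 cells in 50% matrigel/PBS. At about 230 mm³, mice randomized to vehicle, 10 or 30 mg/kg (10 ml/kg) once daily by oral gavage. Body weight and caliper tumor dimensions measured twice weekly; mean±sem.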"}, "[7]": {"biological_target": "Low molecular weight phosphotyrosine protein phosphatase (Homo sapiens, UniProt P24666)", "sequence (P24666 whole entry)": "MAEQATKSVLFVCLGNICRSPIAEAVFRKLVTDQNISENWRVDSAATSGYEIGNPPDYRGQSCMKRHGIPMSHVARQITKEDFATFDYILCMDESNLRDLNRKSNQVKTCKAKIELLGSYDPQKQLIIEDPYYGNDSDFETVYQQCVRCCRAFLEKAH", "assay": "Inhibition of LMW-PTP (unknown origin) expressed in Escherichia coli BL21(DE3) using DIFMUP as substrate preincubated for 20 mins followed by substrate addition measured after 20 mins by phosphatase assay", "how_it_was_run": "as §2"}, "[8]": {"biological_target": "T1, Tyrosine-protein phosphatase non-receptor type 11 (Homo sapiens)", "assay": "Allosteric inhibition of SHP2 in human A549 cells harboring KRAS mutant assessed downregulation on ERK1/2 phosphorylation at 5 and 10 uM after 2 hrs by Western blot analysis", "format": "cell-based"}, "[9]": {"biological_target": "T1, Tyrosine-protein phosphatase non-receptor type 11 (Homo sapiens)", "assay": "Allosteric inhibition of SHP2 in human NCI-H661 cells assessed as downregulation of ERK1/2 activation at 10 uM by Western blot analysis", "format": "cell-based", "conditions": "TDE = time-dependent effect"}, "Homo sapiens [10]": {"organism": "Homo sapiens", "assay": "Selectivity ratio of IC50 for MKP3 (unknown origin) expressed in Escherichia coli BL21(DE3) to IC50 for SHP2 E76A mutant (unknown origin) expressed in Escherichia coli BL21(DE3)", "how_it_was_run": "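Ratio of IC50 values from one DIFMUP fluorescence assay (Ex/Em 358/455), room temperature, 0.1 M sodium acetate pH 5.0. His-tagged SHP2 E76A (1.5 nM) or counter-phosphatase purified from E. coli, preincubated 20 min with compound (eight 3-fold dilutions), then DIFMUP added for 20 min. DIFMUP was at Km for each counter-phosphatase. Duplicates; IC50 from at least three independent experiments.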"}, "[11]": {"biological_target": "Tyrosine-protein phosphatase non-receptor type 1 (Homo sapiens, UniProt P18031)", "sequence (P18031 whole entry)": "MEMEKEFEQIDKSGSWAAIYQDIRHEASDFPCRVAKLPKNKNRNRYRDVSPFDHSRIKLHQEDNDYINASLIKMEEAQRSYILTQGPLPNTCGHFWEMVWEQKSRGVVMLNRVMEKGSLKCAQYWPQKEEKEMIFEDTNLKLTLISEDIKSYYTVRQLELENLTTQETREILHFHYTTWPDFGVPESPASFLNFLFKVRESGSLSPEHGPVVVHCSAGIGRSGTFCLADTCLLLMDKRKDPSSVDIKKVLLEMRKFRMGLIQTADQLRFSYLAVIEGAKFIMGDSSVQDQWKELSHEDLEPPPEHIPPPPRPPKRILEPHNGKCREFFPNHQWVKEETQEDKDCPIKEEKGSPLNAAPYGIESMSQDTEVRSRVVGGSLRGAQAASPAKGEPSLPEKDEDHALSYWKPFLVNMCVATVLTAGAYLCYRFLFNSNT", "assay": "Inhibition of PTP1B (unknown origin) expressed in Escherichia coli BL21(DE3) using DIFMUP as substrate preincubated for 20 mins followed by substrate addition measured after 20 mins by phosphatase assay", "how_it_was_run": "as §2"}, "MDA-MB-468": {"system": "MDA-MB-468", "assay": "Antiproliferative activity against human MDA-MB-468 cells at 3 to 6 uM after 2 days by CellTiter-Glo assay", "format": "functional, cell-based", "how_it_was_run": "as §1"}}, "note": "Calls of active or inactive are those of the source. No cut-off for these calls is given here."}
{"smiles": "CC1(N)CCN(c2nc(-c3ccc4cc(Br)ccc4c3)cs2)CC1", "values": [{"measurement": "inhibition", "setting": "Homo sapiens [1]", "value": "Active"}, {"measurement": "half-life", "setting": "[2]", "value": 13.3, "unit": "h"}, {"measurement": "inhibition", "setting": "[3]", "value": "Active"}, {"measurement": "inhibition", "setting": "[4]", "value": "Active"}, {"measurement": "Activity", "setting": "MV4-11", "value": "Active"}, {"measurement": "IC50", "setting": "[5]", "value": "> 100", "unit": "µM"}, {"measurement": "IC50", "setting": "[6]", "value": 0.71, "unit": "µM"}, {"measurement": "Activity", "setting": "Mus musculus", "value": "Non-Toxic"}, {"measurement": "IC50", "setting": "[7]", "value": "> 100", "unit": "µM"}, {"measurement": "inhibition", "setting": "[8]", "value": "inactive"}, {"measurement": "inhibition", "setting": "[9]", "value": "Tde"}, {"measurement": "Ratio IC50", "setting": "Homo sapiens [10]", "value": "> 30"}, {"measurement": "IC50", "setting": "[11]", "value": 31.2, "unit": "µM"}, {"measurement": "Activity", "setting": "MDA-MB-468", "value": "Active"}]}
